Blank lines part the entries; values can stand above or below the molecule they belong to. Activity calls are given as the source filed them. The rule behind the calls is not given here.
What was measured:
[1] = test system: Lactiplantibacillus plantarum; assay: Antimicrobial activity against Lactobacillus arabinosus 8014 assessed as growth inhibition up to 300 ug/ml; assay type: functional, organism-based
Procedure, shortened: (§1)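 Microbial growth toxicity tested by typical microbial procedures; each isomer at concentrations up to 300 μg/ml.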

[2] = test system: Escherichia coli; assay: Antimicrobial activity against Escherichia coli W assessed as growth inhibition up to 300 ug/ml; assay type: functional; procedure, shortened: as §1
[3] = test system: Escherichia coli; assay: Antimicrobial activity against Escherichia coli 9723 assessed as growth inhibition up to 300 ug/ml; assay type: functional, organism-based; procedure, shortened: as §1
[4] = test system: Jensen sarcoma; assay: Inhibition of growth of rat Jensen sarcoma cells assessed as new cells at 50 ug/ml after 72 hrs in presence of 26 ug/ml serine (reference value: 100%); assay type: functional; set-up: scale not given: the % may be the effect or the level left
Procedure, shortened: (§2)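 Jensen sarcoma cells seeded at 400000 cells/flask in replicate flasks in McCoy's 7a medium with 10% fetal calf serum, gassed with 8% CO2–92% air, 37°, 24 hr, then counted for zero time. Medium replaced with fresh medium containing analog at 50 μg/ml, with threonine added as listed and serine in medium at 26 μg/ml. Medium renewed at 48 hr. New cells counted at 72 hr, expressed as % of control in normal medium.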

[5] = test system: Jensen sarcoma; assay: Inhibition of growth of rat Jensen sarcoma cells assessed as new cells at 50 ug/ml after 72 hrs in presence of 18 ug/ml threonine and 26 ug/ml serine (reference value: 100%); assay type: functional; set-up: scale not given: the % may be the effect or the level left; procedure, shortened: as §2
[6] = test system: Enterococcus faecalis; assay: Antimicrobial activity against Streptococcus faecalis 8043 assessed as growth inhibition up to 300 ug/ml; assay type: functional, organism-based; procedure, shortened: as §1
[7] = Retardation factor of the compound in cyclohexylamine-water-methyl ethyl ketone-1-butanol at 1:2.5:5:5 ratio by paper chromatography; assay type: physicochemical; details: buffer
Procedure, shortened: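 Paper chromatography in cyclohexylamine–water–methyl ethyl ketone–1-butanol (1:2.5:5:5). Rf values compared with allothreonine and threonine run in the same system.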

[8] = test system: Leuconostoc mesenteroides; assay: Antimicrobial activity against Leuconostoc mesenteroides 10830 assessed as growth inhibition up to 300 ug/ml; assay type: functional; procedure, shortened: as §1
[9] = test system: Jensen sarcoma; assay: Inhibition of growth of rat Jensen sarcoma cells assessed as new cells at 50 ug/ml after 72 hrs in presence of 50 ug/ml threonine and 26 ug/ml serine (reference value: 100%); assay type: functional; set-up: scale not given: the % may be the effect or the level left; procedure, shortened: as §2
[10] = test system: Jensen sarcoma; assay: Inhibition of growth of rat Jensen sarcoma cells assessed as new cells at 50 ug/ml after 72 hrs in presence of 25 ug/ml threonine and 26 ug/ml serine (reference value: 100%); assay type: functional; set-up: scale not given: the % may be the effect or the level left; procedure, shortened: as §2

SMILES: N[C@@]1(C(=O)O)CCC[C@@H]1O (relative stereo)
growth inhibition (GI) [1]: inactive
growth inhibition (GI) [2]: inactive
growth inhibition (GI) [3]: inactive
Activity [4]: 12%
Activity [5]: 69%
growth inhibition (GI) [6]: inactive
Rf [7]: 0.38
growth inhibition (GI) [8]: inactive
Activity [9]: 68%

SMILES: NC1(C(=O)O)CCCC1 [CYCLOLEUCINE]
Activity [4]: 0%
Activity [10]: 5%

SMILES: C[C@@H](O)[C@H](N)C(=O)O [THREONINE]
Rf [7]: 0.54

More lines, main results first:

Rf [7]: 0.41
SMILES: C[C@H](O)[C@H](N)C(=O)O

Rf [7]: 0.45
SMILES: N[C@@]1(C(=O)O)CCC[C@H]1O (relative stereo)
growth inhibition (GI) [1]: inactive
growth inhibition (GI) [2]: inactive
growth inhibition (GI) [3]: inactive
Activity [4]: 12%
Activity [5]: 68%
growth inhibition (GI) [6]: inactive
growth inhibition (GI) [8]: inactive
Activity [9]: 68%
